Experimental data taken from ChEMBL document CHEMBL4028805, “Phenylthiazole Antibacterial Agents Targeting Cell Wall Synthesis Exhibit Potent Activity in Vitro and in Vivo against Vancomycin-Resistant Enterococci” (J Med Chem, 2017).
≈ marks a conversion by molar mass, not a printed value. Calls of active or inactive are those of the source.

Tests used:
Enterococcus faecium [1] = test: Bacteriostatic activity against vancomycin-resistant Enterococcus faecium ATCC 700221 assessed as reduction in CFU at 4 times MIC after 24 hrs; type: functional
Procedure, shortened: (§1)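 Late-log cells diluted to ~5 × 10^6 CFU/mL and exposed in triplicate to 4 × MIC, in TSB (E. faecalis HM-201) or BHI (E. faecium ATCC 700221) at 37 °C. Sampled at 0, 2, 4, 6, 8, 10, 12 and 24 h, diluted serially in PBS and plated on TSA or BHI agar. CFU/mL counted after 18–22 h. DMSO served as negative control.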

Enterococcus faecium [2] = test: Antibacterial activity against Enterococcus faecium clinical isolates after 18 to 22 hrs by broth microdilution method; type: functional
Procedure, shortened: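 Enterococcus faecium grown in BHI. MIC by CLSI broth microdilution, 37 °C for 18–22 h. Lowest concentration with no visible growth taken as MIC, reported as MIC50 across the isolates.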

Enterococcus faecium [3] = test: Bactericidal activity against Enterococcus faecium after 18 to 22 hrs by broth microdilution method; type: functional
Procedure, shortened: (§2)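 MBC determined after the broth microdilution MIC. 5 μL aliquots plated onto TSA (E. faecalis) or BHI agar (E. faecium) and incubated at 37 °C for 18–22 h. MBC is the concentration giving >99% reduction in cell count, reported as MBC50.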

Enterococcus faecalis [4] = test: Bactericidal activity against Enterococcus faecalis clinical isolates after 18 to 22 hrs by broth microdilution method; type: functional; procedure, shortened: as §2
Enterococcus faecium [5] = test: Ratio of MBC50 to MIC50 for Enterococcus faecium clinical isolates; type: functional
Procedure, shortened: (§3)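 MIC by CLSI broth microdilution in TSB (E. faecalis) or BHI (E. faecium), 37 °C for 18–22 h, taken as the lowest concentration without visible growth. For MBC, 5 μL aliquots were spotted onto TSA (E. faecalis) or BHI agar (E. faecium) and incubated 37 °C for 18–22 h; MBC is the concentration giving >99% drop in count. MIC50/MBC50 cover 50% of isolates.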

Enterococcus faecium [6] = test: Antibacterial activity against vancomycin-resistant Enterococcus faecium ATCC 700221 after 18 to 22 hrs in absence of colistin by broth microdilution method; type: functional
Enterococcus faecalis [7] = test: Bactericidal activity against vancomycin-resistant Enterococcus faecalis clinical isolates after 18 to 22 hrs by broth microdilution method; type: functional
Procedure, shortened: (§4)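 MBC follows the broth microdilution MIC. 5 μL aliquots spotted onto TSA (E. faecalis) or BHI agar (E. faecium), incubated 37 °C for 18–22 h. MBC is the concentration giving >99% reduction in bacterial count. MBC50 is the value for 50% of isolates.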

Enterococcus faecalis [8] = test: Antibacterial activity against vancomycin-resistant Enterococcus faecalis ATCC 51299 after 14 serial passages measured after 18 hrs by broth microdillution method; type: functional
Procedure, shortened: (§5)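 Multi-step selection over 14 passages in two weeks. McFarland 0.5 inoculum diluted 1:300 in TSB (E. faecalis) or BHI (E. faecium) to 1 × 10^5 CFU/mL. Each passage reinoculated at ~5 × 10^5 CFU/mL from the sub-inhibitory well of the previous plate. Compounds serially diluted in triplicate, incubated ≥18 h at 37 °C, MIC read visually. Resistance defined as >4-fold MIC rise.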

Enterococcus faecalis [9] = test: Bacteriostatic activity against vancomycin-resistant Enterococcus faecalis HM-201 assessed as reduction in CFU at 4 times MIC after 24 hrs; type: functional; procedure, shortened: as §1
Enterococcus faecium [10] = test: Antibacterial activity against vancomycin-resistant Enterococcus faecium ATCC HM-968 assessed as ratio of MIC after and before 3 serial passages measured after 18 hrs by broth microdillution method; type: functional
Procedure, shortened: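 Multi-step resistance selection: 0.5 McFarland suspension diluted 1:300 in BHI to a starting 1 × 10^5 CFU/mL. Broth microdilution MIC repeated for 14 passages over two weeks, each reseeded at ~5 × 10^5 CFU/mL from the sub-inhibitory well of the previous passage. Serial dilutions in triplicate, 37 °C for at least 18 h, MIC read visually. Resistance defined as a >4-fold MIC rise.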

Escherichia coli [11] = test: Antibacterial activity against Escherichia coli 1411 after 18 to 22 hrs in absence of colistin by broth microdilution method; type: functional
Procedure, shortened: (§6)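 Broth microdilution per CLSI guidelines. Gram-negatives grown in TSB. Each strain tested alone and again with colistin at ¼ × MIC to permeabilize the outer membrane. Plates incubated at 37 °C for 18–22 h. MIC read as the lowest concentration showing no visible growth.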

Enterococcus faecium [12] = test: Bactericidal activity against Vancomycin-resistant Enterococcus faecium clinical isolates after 18 to 22 hrs by broth microdilution method; type: functional; procedure, shortened: as §4
Escherichia coli [13] = test: Antibacterial activity against Escherichia coli 1411 harboring delta-acrAB after 18 to 22 hrs in absence of colistin by broth microdilution method; type: functional
Caenorhabditis elegans = test: Toxicity in Caenorhabditis elegans AU37 assessed as worm survival at 20 ug/ml after 24 hrs by microscopic analysis; settings: caenorhabditis elegans, 24 h
Procedure, shortened: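 Adult C. elegans AU37, 15–20 per well, exposed in triplicate to 10 or 20 μg/mL, with sterile water as negative control. Viability checked by microscopy. Result reported as percent viable worms after 24 h exposure.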

Enterococcus faecalis [14] = test: Ratio of MBC50 to MIC50 for Enterococcus faecalis clinical isolates; type: functional; procedure, shortened: as §3
Enterobacter cloacae [15] = test: Antibacterial activity against Enterobacter cloacae BAA-1154 after 18 to 22 hrs in absence of colistin by broth microdilution method; type: functional
Enterococcus faecalis [16] = test: Antibacterial activity against vancomycin-resistant Enterococcus faecalis ATCC 51299 assessed as ratio of MIC after and before 6 serial passages measured after 18 hrs by broth microdillution method; type: functional; procedure, shortened: as §5
Enterococcus faecalis [17] = test: Antibacterial activity against vancomycin-resistant Enterococcus faecalis ATCC 51299 assessed as ratio of MIC after and before 11 serial passages measured after 18 hrs by broth microdillution method; type: functional; procedure, shortened: as §5
Enterococcus faecium [18] = test: Antibacterial activity against vancomycin-resistant Enterococcus faecium ATCC HM-968 assessed as ratio of MIC after and before 11 serial passages measured after 18 hrs by broth microdillution method; type: functional; procedure, shortened: as §5
Pseudomonas aeruginosa [19] = test: Antibacterial activity against Pseudomonas aeruginosa ATCC 15442 after 18 to 22 hrs in absence of colistin by broth microdilution method; type: functional
Pseudomonas aeruginosa [20] = test: Antibacterial activity against Pseudomonas aeruginosa ATCC 15442 after 18 to 22 hrs in presence of 1/4 times MIC colistin by broth microdilution method; type: functional; procedure, shortened: as §6
Escherichia coli [21] = test: Antibacterial activity against Escherichia coli O157:H7 ATCC 35150 after 18 to 22 hrs in absence of colistin by broth microdilution method; type: functional
Acinetobacter baumannii [22] = test: Antibacterial activity against Acinetobacter baumanii ATCC 19606 after 18 to 22 hrs in presence of 1/4 times MIC colistin by broth microdilution method; type: functional; settings: ATCC 19606 = CIP 70.34 = JCM 6841; procedure, shortened: as §6
Staphylococcus aureus = test: Antibacterial against Methicillin-Resistant Staphylococcus aureus after 18 to 20 hrs by broth microdilution method; type: functional
Enterococcus faecium [23] = test: Bactericidal activity against vancomycin-resistant Enterococcus faecium ATCC 700221 at 4 times MIC after 24 hrs by time-kill assay; type: functional; procedure, shortened: as §1
Acinetobacter baumannii [24] = test: Antibacterial activity against Acinetobacter baumanii ATCC 19606 after 18 to 22 hrs in absence of colistin by broth microdilution method; type: functional; settings: ATCC 19606 = CIP 70.34 = JCM 6841; procedure, shortened: as §6
Enterococcus faecium [25] = test: Ratio of MBC50 to MIC50 for vancomycin-resistant Enterococcus faecium ATCC 700221; type: functional
Klebsiella pneumoniae [26] = test: Antibacterial activity against Klebsiella pneumoniae BAA-1706 after 18 to 22 hrs in presence of 1/4 times MIC colistin by broth microdilution method; type: functional; procedure, shortened: as §6
HRT-18 cell line [27] = test: Cytotoxicity against human HRT18 cells assessed as reduction in cell viability at 40 ug/ml after 24 hrs by MTS assay; type: cell-based; settings: hrt-18, 24 h
Procedure, shortened: (§7)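 HRT-18 cells maintained in RPMI-1640 with 10% fetal horse serum at 37 °C, 5% CO2. Exposed to 5, 10, 20 or 40 μg/mL for 2 or 24 h, then MTS added and absorbance read at 490 nm. Viability expressed relative to untreated cells, n ≥ 3, one-way ANOVA with Dunnett's test.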

Enterococcus faecium [28] = test: Bactericidal activity against vancomycin-resistant Enterococcus faecium ATCC 700221 at 4 times MIC after 2 hrs by time-kill assay; type: functional; procedure, shortened: as §1
Enterococcus faecalis [29] = test: Synergistic antimicrobial activity against Enterococcus faecalis ATCC 49532 after 20 hrs in presence of ciprofloxacin by checkerboard assay; type: functional
Procedure, shortened: (§8)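 Checkerboard in TSB with a starting inoculum of 1×10^5 CFU/mL. Compound and antibiotic diluted from 2× or 4× MIC along perpendicular axes. Incubated 20 h at 37 °C. ΣFIC calculated: ≤0.5 synergy, >0.5 to <2 additive, 2–4 indifference, >4 antagonism.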

Enterococcus faecalis [30] = test: Antibacterial activity against Enterococcus faecalis ATCC 31975 at 4 to 8 times MIC after 48 hrs by broth microdillution method; type: functional
Procedure, shortened: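 Single-step resistance selection. Cultures of 5 × 10^8 to 5 × 10^10 CFU/mL spread on TSA containing compound at 2×, 4× or 8× MIC and incubated aerobically at 37 °C for 48 h. Colony MICs rechecked by broth microdilution. Frequency calculated as resistant colonies per inoculum.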

Enterococcus faecalis [31] = test: Antibacterial activity against Enterococcus faecalis clinical isolates after 18 to 22 hrs by broth microdilution method; type: functional
Procedure, shortened: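 CLSI broth microdilution against panels of enterococcal isolates. E. faecalis grown in TSB, E. faecium in BHI, 37 °C for 18–22 h. MIC is the lowest concentration without visible growth. MIC50 is the value inhibiting 50% of isolates in each group.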

Enterococcus faecalis [32] = test: Synergistic antimicrobial activity against Enterococcus faecalis ATCC 49533 after 20 hrs in presence of ciprofloxacin by checkerboard assay; type: functional; procedure, shortened: as §8
Klebsiella pneumoniae [33] = test: Antibacterial activity against Klebsiella pneumoniae BAA-1706 after 18 to 22 hrs in absence of colistin by broth microdilution method; type: functional
HRT-18 cell line [34] = test: Cytotoxicity against human HRT18 cells assessed as reduction in cell viability at 20 ug/ml after 24 hrs by MTS assay; type: cell-based; settings: hrt-18, 24 h; procedure, shortened: as §7
HRT-18 cell line [35] = test: Cytotoxicity against human HRT18 cells assessed as reduction in cell viability up to 40 ug/ml after 2 hrs by MTS assay; type: cell-based; settings: hrt-18, 2 h; procedure, shortened: as §7
Enterobacter cloacae [36] = test: Antibacterial activity against Enterobacter cloacae BAA-1154 after 18 to 22 hrs in presence of 1/4 times MIC colistin by broth microdilution method; type: functional; procedure, shortened: as §6

For `CC(=O)NC[C@H]1CN(c2ccc(N3CCOCC3)c(F)c2)C(=O)O1` [LINEZOLID], the Activity (Enterococcus faecium [1]) was “Active”, the MIC50 (Enterococcus faecium [2]) was 2 µg/mL (≈ 5.93 µM) and the MBC50 (Enterococcus faecium [3]) was 16 µg/mL (≈ 47.4 µM). For the same compound, the MBC50 (Enterococcus faecalis [4]) was 64 µg/mL (≈ 190 µM), the Ratio (Enterococcus faecium [5]) was >4 and the MIC (Enterococcus faecium [6]) was 0.5 µg/mL (≈ 1.48 µM). The MBC50 (Enterococcus faecalis [7]) was 64 µg/mL (≈ 190 µM), the Activity (Enterococcus faecalis [8]) was “Active” and the Activity (Enterococcus faecalis [9]) was “Active”. The Ratio (Enterococcus faecium [10]) was 1, the MIC (Escherichia coli [11]) was > 128 µg/mL and the MBC50 (Enterococcus faecium [12]) was 128 µg/mL (≈ 379 µM). The MIC (Escherichia coli [13]) was 8 µg/mL (≈ 23.7 µM), the Activity (Caenorhabditis elegans) was “Non-Toxic” and the Ratio (Enterococcus faecalis [14]) was >4.
`C/C(=N\NC(=N)N)c1sc(-c2ccc(-c3ccccc3)cc2)nc1C` was tested, and the Activity (Enterococcus faecium [1]) was “Active”, the MIC (Enterobacter cloacae [15]) was > 128 µg/mL and the Ratio (Enterococcus faecalis [16]) was 1. For the same compound, the MIC50 (Enterococcus faecium [2]) was 8 µg/mL (≈ 22.9 µM), the Ratio (Enterococcus faecalis [17]) was 2 and the MBC50 (Enterococcus faecium [3]) was 16 µg/mL (≈ 45.8 µM). The MBC50 (Enterococcus faecalis [4]) was 16 µg/mL (≈ 45.8 µM), the Ratio (Enterococcus faecium [18]) was 1 and the MIC (Pseudomonas aeruginosa [19]) was > 128 µg/mL. The MIC (Pseudomonas aeruginosa [20]) was 1 µg/mL, the MIC (Escherichia coli [21]) was > 128 µg/mL and the MIC (Acinetobacter baumannii [22]) was 1 µg/mL. For the same compound, the MIC (Staphylococcus aureus) was 1.3 to 5.6 µg/mL (≈ 3.72 to 16 µM), the Activity (Enterococcus faecium [23]) was “inactive” and the MIC (Enterococcus faecium [6]) was 0.5 µg/mL (≈ 1.43 µM). The MIC (Acinetobacter baumannii [24]) was 8 µg/mL (≈ 22.9 µM), the Ratio (Enterococcus faecium [25]) was >4 and the MIC (Klebsiella pneumoniae [26]) was 2 µg/mL. The Activity (HRT-18 cell line [27]) was “Toxic”, the Activity (Enterococcus faecium [28]) was “Active” and the “fractional inhibitory concentration index (FICI)” value (Enterococcus faecalis [29]) was 0.63 - 1. The Activity (Enterococcus faecalis [30]) was “Active”, the MIC50 (Enterococcus faecalis [31]) was 8 µg/mL (≈ 22.9 µM) and the “fractional inhibitory concentration index (FICI)” value (Enterococcus faecalis [32]) was 0.63 - 1. The MIC (Klebsiella pneumoniae [33]) was > 128 µg/mL, the Activity (HRT-18 cell line [34]) was “Non-Toxic” and the MBC50 (Enterococcus faecium [12]) was 16 µg/mL (≈ 45.8 µM). For the same compound, the MIC (Escherichia coli [13]) was 4 µg/mL (≈ 11.4 µM), the Activity (HRT-18 cell line [35]) was “Non-Toxic” and the MIC (Enterobacter cloacae [36]) was 1 µg/mL.
